In ChEMBL document CHEMBL3286116, “Synthesis, biological evaluation and structure-activity correlation study of a series of imidazol-based compounds as Candida albicans inhibitors” (Eur J Med Chem, 2014):
In brackets after ≈: the same amount, converted by molar mass.

Assays:
Format in all cases: functional
Candida albicans [1] = experiment: Antifungal activity against Candida albicans ATCC 90028 after 48 hrs by CLSI broth microdilution method; settings: ATCC 90028, 48 h
Summary of the method: (§1)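 Yeast CLSI broth microdilution (M27-A3). Compounds dissolved in DMSO at 100× the top test concentration, then diluted as serial two-fold dilutions in RPMI 1640 to final 0.125–64. Inoculum was 1.0–1.5 × 10^3 cells mL−1, incubated at 35 °C and read for growth at 48 h. MIC is the lowest concentration giving ≥50% growth inhibition versus growth control. Reported as the median of five replicates and as the geometric mean.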

Candida albicans [2] = experiment: Antifungal activity against Candida albicans ATCC 20891 after 48 hrs by CLSI broth microdilution method; settings: ATCC 20891, 48 h; summary of the method: as §1
Candida albicans [3] = experiment: Antifungal activity against Candida albicans PMC 1011 after 48 hrs by CLSI broth microdilution method; settings: PMC 1011, 48 h; summary of the method: as §1
Pichia kudriavzevii [4] = experiment: Antifungal activity against Candida krusei DSM 6128 after 48 hrs by CLSI broth microdilution method; settings: DSM 6128, 48 h; summary of the method: as §1
Pichia kudriavzevii [5] = experiment: Antifungal activity against Candida krusei PMC 0613 after 48 hrs by CLSI broth microdilution method; settings: PMC 0613, 48 h; summary of the method: as §1
Candida tropicalis [6] = experiment: Antifungal activity against Candida tropicalis PMC 0910 after 48 hrs by CLSI broth microdilution method; settings: PMC 0910, 48 h; summary of the method: as §1
Candida tropicalis [7] = experiment: Antifungal activity against Candida tropicalis DSM 11953 after 48 hrs by CLSI broth microdilution method; settings: DSM 11953, 48 h; summary of the method: as §1
Candida parapsilosis [8] = experiment: Antifungal activity against Candida parapsilosis DSM 11224 after 48 hrs by CLSI broth microdilution method; settings: Lodderomyces parapsilosis, DSM 11224, 48 h; summary of the method: as §1
Candida parapsilosis [9] = experiment: Antifungal activity against Candida parapsilosis ATCC 22019 after 48 hrs by CLSI broth microdilution method; settings: Lodderomyces parapsilosis, ATCC 22019, 48 h; summary of the method: as §1
Nakaseomyces glabratus [10] = experiment: Antifungal activity against Candida glabrata PMC 0805 after 48 hrs by CLSI broth microdilution method; settings: PMC 0805, 48 h; summary of the method: as §1
Nakaseomyces glabratus [11] = experiment: Antifungal activity against Candida glabrata PMC 0807 after 48 hrs by CLSI broth microdilution method; settings: PMC 0807, 48 h; summary of the method: as §1
Cryptococcus neoformans [12] = experiment: Antifungal activity against Cryptococcus neoformans PMC 2123 after 72 hrs by CLSI broth microdilution method; settings: PMC 2123, 72 h
Summary of the method: (§2)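 Cryptococcus neoformans tested by CLSI broth microdilution in RPMI 1640, with serial two-fold dilutions from DMSO stocks at 100× the top concentration, final 0.125–64. Inoculum was 1.0–1.5 × 10^3 cells mL−1 at 35 °C, with growth read at 72 h. MIC is the lowest concentration with ≥50% growth inhibition versus control. Median of five replicates, plus geometric mean.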

Cryptococcus neoformans [13] = experiment: Antifungal activity against Cryptococcus neoformans PMC 2136 after 72 hrs by CLSI broth microdilution method; settings: PMC 2136, 72 h; summary of the method: as §2
Cryptococcus neoformans [14] = experiment: Antifungal activity against Cryptococcus neoformans PMC 2115 after 72 hrs by CLSI broth microdilution method; settings: PMC 2115, 72 h; summary of the method: as §2
Cryptococcus neoformans [15] = experiment: Antifungal activity against Cryptococcus neoformans PMC 2103 after 72 hrs by CLSI broth microdilution method; settings: PMC 2103, 72 h; summary of the method: as §2
Cryptococcus neoformans [16] = experiment: Antifungal activity against Cryptococcus neoformans PMC 2107 after 72 hrs by CLSI broth microdilution method; settings: PMC 2107, 72 h; summary of the method: as §2
Cryptococcus neoformans [17] = experiment: Antifungal activity against Cryptococcus neoformans PMC 2102 after 72 hrs by CLSI broth microdilution method; settings: PMC 2102, 72 h; summary of the method: as §2
Cryptococcus neoformans [18] = experiment: Antifungal activity against Cryptococcus neoformans DSM 11959 after 72 hrs by CLSI broth microdilution method; settings: DSM 11959, 72 h; summary of the method: as §2
Cryptococcus neoformans [19] = experiment: Antifungal activity against Cryptococcus neoformans PMC 2111 after 72 hrs by CLSI broth microdilution method; settings: PMC 2111, 72 h; summary of the method: as §2
[20] = tested on: Trichophyton mentagrophytes; experiment: Antifungal activity against Trichophyton mentagrophytes DSM 4870 after 72 hrs by CLSI broth microdilution method; settings: DSM 4870, 72 h
Summary of the method: (§3)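 Dermatophytes tested by CLSI broth microdilution for filamentous fungi (M38-A2). Serial two-fold dilutions of DMSO-dissolved compound in RPMI 1640, final 0.125–64. Inoculum was 0.4–5 × 10^4 CFU mL−1, incubated at 35 °C and read at 72 h. MIC80 is the lowest concentration giving ≥80% growth inhibition versus growth control. Median of five replicates, plus geometric mean.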

[21] = tested on: Trichophyton mentagrophytes; experiment: Antifungal activity against Trichophyton mentagrophytes PMC 6515 after 72 hrs by CLSI broth microdilution method; settings: PMC 6515, 72 h; summary of the method: as §3
[22] = tested on: Trichophyton mentagrophytes; experiment: Antifungal activity against Trichophyton mentagrophytes PMC 6531 after 72 hrs by CLSI broth microdilution method; settings: PMC 6531, 72 h; summary of the method: as §3
[23] = tested on: Trichophyton mentagrophytes; experiment: Antifungal activity against Trichophyton mentagrophytes PMC 6509 after 72 hrs by CLSI broth microdilution method; settings: PMC 6509, 72 h; summary of the method: as §3
[24] = tested on: Trichophyton mentagrophytes; experiment: Antifungal activity against Trichophyton mentagrophytes PMC 6503 after 72 hrs by CLSI broth microdilution method; settings: PMC 6503, 72 h; summary of the method: as §3
[25] = tested on: Trichophyton mentagrophytes; experiment: Antifungal activity against Trichophyton mentagrophytes PMC 6552 after 72 hrs by CLSI broth microdilution method; settings: PMC 6552, 72 h; summary of the method: as §3
Nannizzia gypsea [26] = experiment: Antifungal activity against Microsporum gypseum PMC 7303 after 72 hrs by CLSI broth microdilution method; settings: PMC 7303, 72 h; summary of the method: as §3
Nannizzia gypsea [27] = experiment: Antifungal activity against Microsporum gypseum PMC 7331 after 72 hrs by CLSI broth microdilution method; settings: PMC 7331, 72 h; summary of the method: as §3
Nannizzia gypsea [28] = experiment: Antifungal activity against Microsporum gypseum DSM 3824 after 72 hrs by CLSI broth microdilution method; settings: DSM 3824, 72 h; summary of the method: as §3
Candida albicans [29] = experiment: Antifungal activity against Candida albicans ATCC 24433 after 48 hrs by CLSI broth microdilution method; settings: ATCC 24433, 48 h; summary of the method: as §1
Candida albicans [30] = experiment: Antifungal activity against Candida albicans ATCC 3153 after 48 hrs by CLSI broth microdilution method; settings: ATCC 3153, 48 h; summary of the method: as §1
Candida albicans [31] = experiment: Antifungal activity against Candida albicans ATCC 10231 after 48 hrs by CLSI broth microdilution method; settings: ATCC 10231, 48 h; summary of the method: as §1
Candida albicans [32] = experiment: Antifungal activity against Candida albicans ATCC 76615 after 48 hrs by CLSI broth microdilution method; settings: ATCC 76615, 48 h; summary of the method: as §1
Candida albicans [33] = experiment: Antifungal activity against Candida albicans ATCC 10261 after 48 hrs by CLSI broth microdilution method; settings: ATCC 10261, 48 h; summary of the method: as §1

MIC50 (Candida albicans [1]): 128 µg/mL (≈ 254 µM)
MIC50 (Candida albicans [2]): 128 µg/mL (≈ 254 µM)
MIC50 (Candida albicans [3]): 128 µg/mL (≈ 254 µM)
MIC50 (Pichia kudriavzevii [4]): 128 µg/mL (≈ 254 µM)
MIC50 (Pichia kudriavzevii [5]): 128 µg/mL (≈ 254 µM)
MIC50 (Candida tropicalis [6]): 128 µg/mL (≈ 254 µM)
MIC50 (Candida tropicalis [7]): 128 µg/mL (≈ 254 µM)
MIC50 (Candida parapsilosis [8]): 128 µg/mL (≈ 254 µM)
MIC50 (Candida parapsilosis [9]): 128 µg/mL (≈ 254 µM)
MIC50 (Nakaseomyces glabratus [10]): 128 µg/mL (≈ 254 µM)
MIC50 (Nakaseomyces glabratus [11]): 128 µg/mL (≈ 254 µM)
MIC50 (Cryptococcus neoformans [12]): 64 µg/mL (≈ 127 µM)
MIC50 (Cryptococcus neoformans [13]): 16 µg/mL (≈ 31.8 µM)
MIC50 (Cryptococcus neoformans [14]): 64 µg/mL (≈ 127 µM)
MIC50 (Cryptococcus neoformans [15]): 1 µg/mL (≈ 1.99 µM)
MIC50 (Cryptococcus neoformans [16]): 16 µg/mL (≈ 31.8 µM)
MIC50 (Cryptococcus neoformans [17]): 32 µg/mL (≈ 63.6 µM)
MIC50 (Cryptococcus neoformans [18]): 16 µg/mL (≈ 31.8 µM)
MIC50 (Cryptococcus neoformans [19]): 16 µg/mL (≈ 31.8 µM)
MIC80 [20]: 128 µg/mL (≈ 254 µM)
MIC80 [21]: 128 µg/mL (≈ 254 µM)
MIC80 [22]: 128 µg/mL (≈ 254 µM)
MIC80 [23]: 128 µg/mL (≈ 254 µM)
MIC80 [24]: 128 µg/mL (≈ 254 µM)
MIC80 [25]: 128 µg/mL (≈ 254 µM)
MIC80 (Nannizzia gypsea [26]): 64 µg/mL (≈ 127 µM)
MIC80 (Nannizzia gypsea [27]): 128 µg/mL (≈ 254 µM)
MIC80 (Nannizzia gypsea [28]): 128 µg/mL (≈ 254 µM)
MIC50 (Candida albicans [29]): 128 µg/mL (≈ 254 µM)
MIC50 (Candida albicans [30]): 128 µg/mL (≈ 254 µM)
MIC50 (Candida albicans [31]): 128 µg/mL (≈ 254 µM)
MIC50 (Candida albicans [32]): 128 µg/mL (≈ 254 µM)
MIC50 (Candida albicans [33]): 32 µg/mL (≈ 63.6 µM)
SMILES: O=C(Nc1ccc(N2CCN(C(=O)c3ccco3)CC2)cc1)OC(Cn1ccnc1)c1ccc(F)cc1 (stereo not drawn)
